Active and inactive are the calls of the source. No cut-off for these calls is given here.
Columns and labels:
HCT-116 [1] = assay: Induction of apoptosis in human HCT116 cells assessed as viable cells at 40 uM after 48 hrs by Annexin V-FITC/propidium iodide staining-based flow cytometric analysis (reference value: 86.7 %); format: functional; settings: HCT-116, 48 h, read-out: Activity
How it was run: (§1)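 Cells (1–2 × 10^5 per well) seeded in six-well plates 24 h, treated at 0–40 μM for 24 h or 48 h, harvested, washed twice in cold PBS, stained with Annexin V-FITC/PI and analysed by flow cytometry; early (Annexin V only) and late (Annexin V and PI) apoptotic fractions quantified; three experiments.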

CT26 [2] = assay: Antimetastatic activity against mouse CT26 cells allografted in Balb/c mouse assessed as reduction in splenomegaly at 25 to 50 mg/kg, ip administered daily for 14 days starting from 6 days post implantation; format: functional, organism-based
How it was run: (§2)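 Female BALB/c mice (6–8 weeks) injected ip with 5 × 10^5 CT26 cells; from day 6, randomized (eight per group) to ip vehicle, 25 or 50 mg/kg once daily for 14 days. Abdominal circumference and body weight every 3 days; abdominal nodules counted by eye and weighed; spleens assessed; paraffin tumour sections immunostained (Ki-67, MMP-9, p-Stat3) with DAB detection.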

HCT-116 [3] = assay: Induction of apoptosis in human HCT116 cells assessed as appearance of condensed nuclei up to 40 uM after 48 hrs by Hoechst 33258 staining-based fluorescent microscopic analysis; format: functional, cell-based
How it was run: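 Cells (1–2 × 10^5 per well) plated on 18-mm coverslips in six-well plates for 24 h, treated at various concentrations for 48 h, washed with cold PBS, fixed 15 min in 4% paraformaldehyde, stained with Hoechst 33258 (5 μg/ml); condensed/fragmented nuclei scored by fluorescence microscopy (10×); stained positive cells, mean ± SD of three experiments.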

HCT-116 [4] = assay: Anticlonogenic activity against human HCT116 cells assessed as reduction in colony formation up to 40 uM incubated for 24 hrs supplemented with fresh medium containing compound every 3 days for 12 days by crystal violet staining-based microscopic analysis; format: functional, cell-based
How it was run: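 Cells seeded at 400–800 per well in 6-well plates; after 24 h, treated with 0–40 μM in fresh medium (with or without compound) replaced every three days for 12 days. Colonies fixed in methanol, stained with 0.5% crystal violet for 15 min and counted by microscope; reported as surviving colonies, mean ± SD of three experiments.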

CT26 [5] = assay: Induction of apoptosis in mouse CT26 cells assessed as decrease in pro-caspase-3 expression up to 40 uM after 48 hrs by Western blot analysis; format: functional, cell-based
How it was run: (§3)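 Cells treated 48 h at 0, 10, 20 and 40 μM, washed in cold PBS, lysed in RIPA; protein equalized by Lowry assay, resolved by SDS-PAGE, transferred to PVDF, blocked 1 h at 37 °C, primary antibody overnight at 4 °C, secondary 1 h, ECL detection, densitometry. β-actin loading control.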

CT26 [6] = assay: Induction of apoptosis in mouse CT26 cells assessed as necrotic cells at 20 uM after 48 hrs by Annexin V-FITC/propidium iodide staining-based flow cytometric analysis (reference value: 1.80 %); format: functional
How it was run: (§4)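 CT26 cells seeded at 1–2 × 10^5 per well in six-well plates for 24 h, then exposed to PEC (0–40 μM) for 24 or 48 h. Cells harvested, washed twice in cold PBS, stained with Annexin V-FITC/PI and read by flow cytometry. Early apoptotic = Annexin V+ only; late apoptotic = Annexin V+/PI+. Mean ± SD of three experiments.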

CT26 [7] = assay: Induction of apoptosis in mouse CT26 cells assessed as late apoptotic cells at 10 uM after 48 hrs by Annexin V-FITC/propidium iodide staining-based flow cytometric analysis (reference value: 6.49 %); format: functional; how it was run: as §4
HCT-116 [8] = assay: Induction of apoptosis in human HCT116 cells assessed as late apoptotic cells at 20 uM after 48 hrs by Annexin V-FITC/propidium iodide staining-based flow cytometric analysis (reference value: 3.87 %); format: functional; how it was run: as §1
CT26 [9] = assay: Antitumor activity against mouse CT26 cells allografted in Balb/c mouse assessed as inhibition of Ki-67 positive cells in tumour tissue at 25 to 50 mg/kg, ip administered daily for 14 days starting from 6 days post implantation by immunohistochemical analysis; format: functional, organism-based; how it was run: as §2
CT26 [10] = assay: Inhibition of colony formation in mouse CT26 cells assessed as reduction in number of colonies up to 40 uM incubated for 24 hrs supplemented with fresh medium containing compound every 3 days for 12 days by crystal violet staining-based microscopic analysis; format: functional, cell-based
How it was run: (§5)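 400–800 cells per well seeded in 6-well plates; after 24 h, PEC (0–40 μM) added. Medium with or without compound replaced every three days for 12 days. Colonies washed in cold PBS, fixed in methanol, stained 15 min with 0.5% crystal violet and counted under a microscope. Mean ± SD of three experiments.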

HCT-116 [11] = assay: Antiinvasive activity against human HCT116 cells after 48 hrs by crystal violet staining based light microscopic analysis; format: functional, cell-based
How it was run: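 Transwell membrane upper surface coated with Matrigel diluted 1:5 in serum-free medium. 5 × 10^4 cells in serum-free medium in upper part, 10% FBS medium below, treated with various concentrations for 48 h. Non-invading cells removed; underside cells fixed in methanol, stained with 0.5% crystal violet, counted by light microscopy; expressed as % inhibition versus untreated.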

HCT-116 [12] = assay: Induction of apoptosis in human HCT116 cells assessed as decrease in pro-caspase-3 expression up to 40 uM after 48 hrs by Western blot analysis; format: functional, cell-based; how it was run: as §3
HCT-116 [13] = assay: Inhibition of colony formation in human HCT116 cells assessed as reduction in size of colonies up to 40 uM incubated for 24 hrs supplemented with fresh medium containing compound every 3 days for 12 days by crystal violet staining-based microscopic analysis; format: functional, cell-based; how it was run: as §5
HCT-116 [14] = assay: Induction of apoptosis in human HCT116 cells assessed as late apoptotic cells at 40 uM after 48 hrs by Annexin V-FITC/propidium iodide staining-based flow cytometric analysis (reference value: 3.87 %); format: functional; how it was run: as §1
CT26 [15] = assay: Induction of apoptosis in mouse CT26 cells assessed as decrease in Bcl-2 protein expression up to 40 uM after 48 hrs by Western blot analysis; format: functional, cell-based; how it was run: as §3
CT26 [16] = assay: Induction of apoptosis in mouse CT26 cells assessed as early apoptotic cells at 20 uM after 48 hrs by Annexin V-FITC/propidium iodide staining-based flow cytometric analysis (reference value: 2.84 %); format: functional; how it was run: as §4
CT26 [17] = assay: Induction of apoptosis in mouse CT26 cells assessed as late apoptotic cells at 20 uM after 48 hrs by Annexin V-FITC/propidium iodide staining-based flow cytometric analysis (reference value: 6.49 %); format: functional; how it was run: as §4
CT26 [18] = assay: Induction of apoptosis in mouse CT26 cells assessed as increase in Bax protein expression up to 40 uM after 48 hrs by Western blot analysis; format: functional, cell-based
How it was run: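 CT26 cells exposed 48 h to PEC at 0, 10, 20 and 40 μM, washed twice in cold PBS, lysed in RIPA. Protein measured by Lowry and equalized, run on SDS-PAGE, blotted to PVDF. Blocked 1 h at 37 °C, primary antibodies (Bax, Bcl-2, pro-caspase-3, cleaved caspase-3) overnight at 4 °C, secondary 1 h, ECL detection, densitometry.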

CT26 [19] = assay: Antimetastatic activity against mouse CT26 cells assessed as inhibition of MMP-9 expression after 48 hrs by Western blot analysis; format: functional, cell-based; how it was run: as §3
CT26 [20] = assay: Antimetastatic activity against mouse CT26 cells allografted in Balb/c mouse assessed as reduction in abdominal circumference at 25 to 50 mg/kg, ip administered daily for 14 days starting from 6 days post implantation; format: functional, organism-based; how it was run: as §2

With `COc1ccc(-c2cc(=O)c3c(O)c(OC)c(O)cc3o2)cc1` [PECTOLINARIGENIN] the viability at 40 µM (HCT-116 [1]) was 73.7%, the Activity (CT26 [2]) was “Active” and the Activity (HCT-116 [3]) was “Active”. For the same compound, the inhibition (HCT-116 [4]) was “Active”, the Activity (CT26 [5]) was “Active” and the Activity (CT26 [6]) was 1.94%. For the same compound, the Activity (CT26 [7]) was 15.5%, the Activity (HCT-116 [8]) was 7.36% and the inhibition (CT26 [9]) was “Active”. The inhibition (CT26 [10]) was “Active”, the inhibition (HCT-116 [11]) was “Dose-dependent effect” and the Activity (HCT-116 [12]) was “Active”. For the same compound, the inhibition (HCT-116 [13]) was “Active”, the Activity (HCT-116 [14]) was 9.67% and the Activity (CT26 [15]) was “Active”. The Activity (CT26 [16]) was 8.14%, the Activity (CT26 [17]) was 12.4% and the Activity (CT26 [18]) was “Active”. The inhibition (CT26 [19]) was “Dose-dependent effect” and the Activity (CT26 [20]) was “Active”.
